Reference: PubChem BioAssay AID871 (The Scripps Research Institute Molecular Screening Center, 2007)
Out of some 190,000 compounds screened, about 1,800 (0.95%) were called active.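 The calls were made as follows: active = activation above the screen-wide mean of compound activation plus 3 SD (cut at about 130% in these data); inactive = the rest.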 The list comes from a sample in which actives are over-represented; it also holds similar structures and randomly drawn compounds.

Assay: IL-6 driven STAT3 reporter potentiators, primary screen, U3A cells, luciferase, luminescence, MLSCN library (AID 871);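 also: 0% = background luminescence of wells with medium and substrate only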
Settings: IL-6 STAT3-luciferase reporter, at 5.6 µM, stronger effect = higher value, 100% = signal with IL-6 EC80 alone
In short: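 Material: human U3A cells carrying STAT3-luciferase construct. Measured by: reporter luminescence signal. Timing: compound 1 h, then IL-6 6 h at 37 °C.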

Compound | activation (% of control)
CC(=O)c1c(C)[nH]c(C(=O)NCc2ccc(C)cc2)c1C | 92.2% (inactive)
Cc1nnc(SCc2cccc(Cl)c2)n(N)c1=O | 88.9% (inactive)
COc1ccc2c(Cl)c(C(=O)NCc3ccco3)sc2c1 | 95.9% (inactive)
c1ccc(-c2cn3c(n2)CCc2ccc4cccnc4c2-3)cc1 | 157% (active)
CN1CCN(c2ccc(S(=O)(=O)Nc3ccccc3)cc2[N+](=O)[O-])CC1 | 79.1% (inactive)
CCCCn1c(=O)c(C(C)=O)c(O)c2ccccc21 | 106% (inactive)
Cc1cc2oc(=O)cc(CN3CCN(S(=O)(=O)c4cccs4)CC3)c2cc1C(C)C | 98.7% (inactive)
CC(=O)C1=C(C)NC2=C(C(=O)CC(C)(C)C2)C1C (centres undefined) | 97% (inactive)
C/C(=N\c1nc2ccccc2n1C)c1cc(Cl)ccc1O | 137% (active)
CC1(C)CC(=O)CC2(C1)NCC(c1ccccc1Cl)c1c2[nH]c2ccccc12 (centres undefined) | 105% (inactive)
Cc1ccc(S(=O)(=O)Nc2nc3ccccc3nc2N2CCc3ccccc3C2)cc1 | 147% (active)
CC(C)(C)C(=O)CN1C2=NCCN2c2ccccc21 | 96.1% (inactive)
Cc1nc(NC(=O)c2cccc(Cl)c2)sc1-c1csc(Nc2cccc(Cl)c2)n1 | 117% (inactive)
Cn1cc(CN2CCCC(CO)C2)c(-c2ccc(Oc3ccccc3)cc2)n1 (centres undefined) | 108% (inactive)
O=C(CNS(=O)(=O)c1ccccc1)NCC(=O)OCc1ccccc1F | 108% (inactive)
CNc1nc(Nc2ccc(C)c(Cl)c2)nc(N)c1[N+](=O)[O-] | 132% (inactive)
O=S1(=O)CC/C(=N\Nc2ccc(F)cc2)c2ccsc21 | 80.3% (inactive)
O=C(CNC1CCCCC1)NCC1(c2ccccc2)CCCC1 | 112% (inactive)
CCOc1ccc(C2c3[nH]c4ccccc4c3CCN2Cc2cn(CC)nc2C)cc1 (centres undefined) | 140% (active)
O=C(CCc1nnc(CCCCc2ccccc2)o1)NC(c1cccnc1)C(F)(F)F (centres undefined) | 104% (inactive)
CCCCCCC(=O)Nc1nc(C)c(-c2csc(Nc3cccc(OC)c3)n2)s1 | 99.6% (inactive)
COC(=O)Cc1c(O)ccn(Cc2cccc(C(F)(F)F)c2)c1=O | 99.8% (inactive)

Compound | activation (% of control)
Cc1nc(N=C(N)N)nc2c(C)cccc12 | 168% (active)
CCC(CC)NC(=O)CSc1nnc(-c2c[nH]c3ccccc23)o1 | 90.9% (inactive)
CC(NC(=O)COC(=O)C1CCN(S(=O)(=O)c2ccccc2C(F)(F)F)CC1)c1ccccc1 (centres undefined) | 106% (inactive)
COc1cc(NS(=O)(=O)c2ccc(NC(=O)c3ccc(S(=O)(=O)N4CCCCC4)cc3)cc2)ncn1 | 97.5% (inactive)
COc1cccc(C2c3[nH]c4ccccc4c3CCN2Cc2cccc(C)n2)c1 (centres undefined) | 126% (inactive)
COc1cc(NS(=O)(=O)c2ccc(N/C=C(\C=O)c3nc4cc(Cl)ccc4o3)cc2)nc(OC)n1 | 159% (active)
Cc1noc(/C=C/c2ccco2)c1S(=O)(=O)N1CCC(C(=O)N2CCc3ccccc32)CC1 | 104% (inactive)
O=C(COC(=O)c1ccccc1)Nc1cccc(S(=O)(=O)N2CCOCC2)c1 | 101% (inactive)
Cc1nn(CC2CC2)c(=O)n1N(C)c1ncc(C(F)(F)F)cc1Cl | 99.4% (inactive)
OC(COc1cccc(OCC(O)CN2CCCC2)c1)CN1CCCC1 (centres undefined) | 101% (inactive)
CCCCn1c(=O)c(CCC(=O)OCC(=O)Nc2ccc(C)c(Cl)c2)nc2ccccc21 | 100% (inactive)
Cc1ccccc1OCCOc1ccc([N+](=O)[O-])cc1/C=N/n1cnnc1 | 111% (inactive)
COc1ccc(CN2CCN(Cc3cn(C)nc3-c3ccccc3)CC2CCO)c(C)c1C (centres undefined) | 105% (inactive)
CCCCOc1ccc(NC(=O)[C@@H]2CCCN2C(=O)C2CCN(S(=O)(=O)c3ccc(C)cc3)CC2)cc1 | 102% (inactive)
O=C(Cn1nnc2ccccc2c1=O)NCc1ccc(Cl)cc1 | 101% (inactive)
CCOC(=O)N1CCN(CC(=O)Nc2cc(C)nn2-c2nc3ccccc3s2)CC1 | 162% (active)
CCCS(=O)(=O)N1CCC(CCOc2ccccc2)(C(=O)OCC)CC1 | 95.8% (inactive)
CCOC(=O)N1CCN(CC(=O)Nc2ccc(F)cc2)CC1 | 108% (inactive)
Cc1ccc(Nc2nc(-c3sc(NC(=O)c4ccccc4)nc3C)cs2)cc1 | 138% (active)
COCCCNC(=O)C1CCC(CNS(=O)(=O)c2ccc(OC)cc2)CC1 (centres undefined) | 99.2% (inactive)
COc1cc2c(cc1OC)CN(C(=O)c1ccc(S(=O)(=O)N3CCCCCC3)cc1)CC2 | 92.7% (inactive)
CCOC(=O)c1ccccc1NC(=S)N1CCC(C(N)=O)CC1 | 98.2% (inactive)
